A selection: hits, their analogues and other compounds. The true share with any hit is near 2.9%.
Ins promoter up: MIN6 insulin promoter up-regulation. z-score at 5 µM. 190,000 compounds, 0.3% hits. MIN6 insulin promoter-GFP reporter, high-content imaging; stronger effect = higher value;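 active means z-score above 3 at 5 µM with at least 500 cells counted in the well; inconclusive means wells under 500 cells, flagged as cytotoxic or low count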
MT stabilize HCS: microtubule stabilization, imaging screen | HeLa tubulin immunostaining HCS, 24 h; share of cells brighter than vehicle mean+2SD | % tubulin-high responders, % at 10 µM | 200,000 compounds, 0.83% hits | AID 2205;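 active means plate Z-score above 3 for both tubulin-high and condensed-nucleus cell shares, with cell loss under 80%, at 10 µM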;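 further: anti alpha tubulin signal scored within the nucleus-defined area of each cell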
Autophagy HCS: alters autophagy in cells. MEF GFP-LC3 puncta imaging; test concentration mostly 10 µM. calls only at 10 µM (by protocol). 190,000 compounds, 0.98% hits. AID 463193;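 active means percentage of spot-positive cells more than 3 SD above its plate mean, without a fluorescence outlier flag or 80% toxicity; inconclusive means no clear call, values can overlap the other calls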;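 further: spot-positive cell cutoff set from DMSO-treated cells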
Wee1 stabilizer: human Wee1 degradation inhibition, primary screen. AID 1321. P30291. 220,000 compounds, 1.2% hits. HeLa Luc-Wee1K328M stability, luciferase luminescence; 100% = proteasome inhibitor MG132 effect. reporter increase, % at 5 µM;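 active means activation above the mean of all tested compounds plus 3 SD, set per screening run, cut at about 8.8% in these data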;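 further: cells exposed to compound for 20 h before luminescence read; 0% = DMSO alone and 100% = MG132 at 30 µM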
Target sequence (P30291 whole entry K328M): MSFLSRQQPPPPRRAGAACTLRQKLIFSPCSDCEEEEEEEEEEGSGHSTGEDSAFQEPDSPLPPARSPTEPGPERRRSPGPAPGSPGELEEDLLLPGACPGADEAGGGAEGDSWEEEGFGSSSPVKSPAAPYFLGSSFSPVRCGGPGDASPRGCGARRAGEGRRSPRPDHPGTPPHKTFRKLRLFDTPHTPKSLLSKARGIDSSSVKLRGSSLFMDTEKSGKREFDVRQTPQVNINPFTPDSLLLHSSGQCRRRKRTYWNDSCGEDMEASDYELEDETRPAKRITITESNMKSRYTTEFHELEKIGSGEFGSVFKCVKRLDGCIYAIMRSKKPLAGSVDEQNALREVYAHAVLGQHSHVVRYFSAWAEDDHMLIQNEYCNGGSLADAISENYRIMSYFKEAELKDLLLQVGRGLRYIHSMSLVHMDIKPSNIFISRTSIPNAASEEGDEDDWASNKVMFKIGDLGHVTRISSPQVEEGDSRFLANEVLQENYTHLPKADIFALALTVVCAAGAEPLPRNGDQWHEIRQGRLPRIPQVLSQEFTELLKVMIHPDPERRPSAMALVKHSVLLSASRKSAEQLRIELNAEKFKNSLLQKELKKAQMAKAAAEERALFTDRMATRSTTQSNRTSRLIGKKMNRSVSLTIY
b-catenin transl: alters nuclear translocation of beta-catenin in HeLa cells | immunofluorescence imaging | 190,000 compounds, 0.3% hits | nuclear translocation activity, % at 5 µM | AID 1665;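 active means nuclear translocation activity above 50% at 5 µM, with a well cell count of 50 or more; inconclusive means wells under 50 cells across six images, flagged as toxic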;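 further: per-cell ratio of nuclear to cytoplasmic median beta-catenin stain intensity; plate controls were DMSO negative control for no effect and GSK-3 inhibitor IX positive control for full effect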
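Test system: HeLa cells, endogenous beta-catenin; Compound: single 5 µM dose plus 0.02–20 µM confirmation series; Times: compound exposure 24 h at 37°C; Signal: fluorescence imaging of beta-catenin antibody stain plus DAPI; Read-out: % activation, nuclear-to-cytoplasmic median beta-catenin signal ratio per cell.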
* = called active by the depositor; i = inactive; ? = inconclusive; . = no result given; + = active, no number.

SMILES | Ins promoter up | MT stabilize HCS | Autophagy HCS | Wee1 stabilizer | b-catenin transl
Cc1ccc(S(=O)(=O)N2CCN(C(=O)CC(C)(C)C)CC2)cc1 | -0.63 | 4 | i | 9.8* | 7
CCOC(=O)c1[nH]c2ccc(OC)cc2c1NC(=S)N1CCN(c2ccccc2OC)CC1 | 0.18 | 20* | i | 9 | 2
CCOC(=O)C1=C(N)n2c(s/c(=C\c3ccco3)c2=O)=C(C(=O)OCC)C1c1ccco1 (stereo not given) | -0.06 | 47* | i | 1 | 55*
Clc1ccc2nc3c4ccccc4cnn3c2c1 | 0.11 | 17* | i | 2 | 0
O=C(NC1CCCCCC1)C1CCN(S(=O)(=O)N2CCC3(CC2)OCCO3)CC1 | -0.02 | 1 | + | 0 | 4
O=C(N/N=C/c1cccc(Br)c1)c1ccc(Cn2cc(Br)cn2)o1 | -0.42 | 2 | i | -1 | -1
COc1ccccc1NC(=O)/C(C#N)=C/C=C/c1ccco1 | . | 41* | + | 1 | 61*
CC(C)Cc1ccc(C(C)NC(=O)c2ccc(=O)[nH]c2)cc1 (stereo not given) | 0.44 | 2 | i | -2 | -3
Cc1ccc(NC(=O)CSc2nc3ccccc3c(=O)n2CCCC(=O)N2CCCC2)cc1 | 0.38 | 12 | i | 4 | 23
Cn1ncc([N+](=O)[O-])c1C(=O)Nc1ccc(-c2nc3ccccc3o2)cc1 | -0.14 | 3 | i | 6 | -4
COc1ccc(/C=C/C(=O)NC(=S)NNC(=O)c2ccco2)cc1OC | -1.1 | . | . | -2 | -1
CCC(C)n1c(SCC(=O)Nc2cc(C)on2)nc2ccccc2c1=O (stereo not given) | 0.55 | 39* | i | 0 | -1
C=C(C)CNC(=S)N/N=C/c1ccc([N+](=O)[O-])cc1 | -0.68 | 4 | i | 1 | 1
O=C(COC(=O)C12CC3CC(CC(C3)C1)C2)Nc1nccs1 | 0.25 | 4 | i | 5 | 0
CCOC(=O)Cn1c(=NC(=O)CSC(C)=O)sc2cc(OC)ccc21 | 0.55 | 2 | i | 0 | -4
CC1CCc2sc(C(=O)OC(C)C(=O)Nc3ncc(Cl)cc3Cl)cc2C1 (stereo not given) | 0.28 | 2 | i | 10* | -6
O=C(/C=C/c1ccco1)NC(=S)Nc1cc(-c2nc3ccccc3s2)ccc1Cl | 0.96 | 3 | i | 2 | 0
COc1ccccc1-c1nn2c(-c3ccc(C(C)(C)C)cc3)nnc2s1 | 0.35 | . | . | . | -6
Cc1ccc(S(=O)(=O)N/N=C\c2ccccc2OCc2ccccc2)cc1 | . | 25* | i | -4 | .
COc1ccc(N(C(=O)Cc2cccs2)C2C=CS(=O)(=O)C2)cc1 (stereo not given) | 3.1* | 5 | i | 0 | -1
Nc1nc(-c2ccccn2)nc(N)c1Cc1ccccc1F | -0.55 | 4 | i | 1 | -2
C/C(=N\NC(=S)NC1CCCCC1)c1cccc(Br)c1 | -0.03 | 7 | i | 0 | 1
COC(=O)c1ccccc1NC(=S)N1CCN(c2ccc(OC)cc2)CC1 | -0.39 | 5 | i | 4 | 1
COc1ccc(CNC(=O)CSc2nc(-c3ccccc3)cc(-c3cccs3)c2C#N)cc1 | -1.4 | 1 | i | 2 | .
CCOC(=O)c1c(C)nc2sc(C(=O)Nc3ccc(OC)cc3)c(N)c2c1-c1ccc(OC)cc1 | -0.15 | 24* | i | -1 | -6
SMILES | Ins promoter up | MT stabilize HCS | Autophagy HCS | Wee1 stabilizer | b-catenin transl
Cc1nnc(SCC(=O)NC(=O)Nc2ccc3c(c2)OCCO3)s1 | -0.23 | 4 | + | 4 | -1
COc1cccc(CNC(=O)c2cc(COc3c(F)cccc3F)on2)c1 | -1.4 | 4 | i | 9.8* | 1
O=C(CCC1CCCN(C(=O)c2ccc3[nH]ccc3c2)C1)N1CCN(c2ccccn2)CC1 (stereo not given) | . | 2 | i | -3 | 1
COc1ccc(-c2cc(-c3cccs3)c(C#N)c(SCC(=O)NCc3ccco3)n2)cc1 | -1.6 | 20* | i | 2 | 94*
CC(C)(C)NC(=O)C(Cc1ccccc1)NS(=O)(=O)c1cccc2nsnc12 (stereo not given) | -1.1 | 3 | + | 1 | -1
CCOC(=O)Cc1c(C)nc2c(-c3ccccc3)c[nH]n2c1=O | -0.02 | 19* | i | 4 | -1
COc1ccc(C(=O)c2sc3nc(C)cc(-c4cccs4)c3c2N)cc1 | 2.7 | 2 | + | 5 | -2
CCCOCCOC(=O)c1[nH]c2c(c1C)C(=O)CC(c1cc(OC)ccc1OC)C2 (stereo not given) | -1.2 | 11* | i | -1 | 4
COCCn1c(SCC(=O)N2CC(=O)Nc3ccccc32)nc2ccccc21 | -0.05 | 3 | i | -2 | .
COCCCNc1c2c3c(cccc3[nH]c1=O)C(=O)c1ccccc1-2 | . | 15* | ? | 8 | .
COc1cc(C2Nc3ccc4ncccc4c3C3=C2C(=O)CCC3)ccc1O (stereo not given) | -0.16 | 27* | i | 2 | -2
O=C(NCc1cccs1)C1CC(c2ccccc2O)=NO1 (stereo not given) | -1.3 | 16 | i | 4 | 31
COc1ccc(-c2ccc3c(N)c(C(=O)c4cccc(OC)c4)sc3n2)cc1 | . | 1 | + | 2 | .
COCCn1nnnc1CN(CCc1ccc(OC)c(OC)c1)Cc1cc2ccc(C)cc2[nH]c1=O | -0.06 | 3 | + | -3 | 1
NC(CO)(CO)COCc1ccccc1 | -0.31 | 6 | i | 1 | 1
COc1ccc(/C=N/NC(=O)c2ccc(N)cc2)cc1Cn1cc([N+](=O)[O-])cn1 | -0.44 | 12* | i | 2 | 0
Cc1cccc2nc(C(F)(F)F)nc(=O)n12 | -0.53 | 6 | i | -1 | 10
CCOc1cc(C2NC(=S)NC(C)=C2C(=O)Nc2ccc(OC)cc2)ccc1O (stereo not given) | -0.15 | 4 | i | 2 | -3
C=CCn1c(SCc2c(C)noc2C)nc2ccccc2c1=O | -0.91 | 27* | i | -1 | .
CNC(=O)Nc1ccc2nc(C)oc2c1 | 0.05 | . | . | 3 | 0
Cc1ccc(-c2nc(NC(=O)c3nn(C)cc3[N+](=O)[O-])sc2C)cc1 | -0.68 | 55 | + | 0 | 1
CCCN(CCC)c1nc(C)cc(C(C#N)c2nc3ccccc3o2)n1 (stereo not given) | -0.33 | 9 | + | 0 | -2
CCCCNC(=S)N/N=C1\C(=O)c2cccc3cccc1c23 | 0.25 | 1 | i | 0 | .
COCCNC(=O)C(c1ccc(C)o1)N(C(=O)Cn1nnc2ccccc21)c1ccccc1 (stereo not given) | 0.18 | 1 | i | 0 | 1
Cc1ccc(-n2ncc(C(=O)Nc3cc(Cl)cc(Cl)c3)c2C2CCNCC2)cc1C | ? | 62 | + | 4 | 49
C=CCSc1nnc2c(n1)OC=Nc1ccccc1-2 | -0.3 | 3 | i | -2 | -2
CCOc1ccc(NC2=NCCC(=O)N2Cc2cccs2)cc1 | -0.57 | 1 | i | 0 | -5
COCCNC(=O)c1c(NC(=O)c2nc(SC)ncc2Cl)sc2c1CCCC2 | 0.42 | 2 | + | 2 | -1

Screens: PubChem, several laboratories
